Data as given in ChEMBL document CHEMBL1141085, “Imidazole-4,5-dicarboxamide derivatives with antiproliferative activity against HL-60 cells” (J Med Chem, 2005).

What was measured:
HL-60 [1] = test: Mean in vitro concentration to inhibit the metabolic activity of HL-60 cells after 2 days of incubation; n=3; format: functional, cell-based; conditions: Homo sapiens, HL-60, 48 h
Procedure, shortened: (§1)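 Human HL-60 promyelocytic leukemia cells in RPMI 1640 with 8.25% FCS, 37 °C, 5% CO2. Seeded in triplicate at 12.5×10^4 (2-day) or 3.75×10^4 (4-day) cells/0.5 mL. Drug in DMSO (0.2% final), serial dilutions.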

HL-60 [2] = test: Mean in vitro concentration to inhibit the metabolic activity of HL-60 cells after 4 days of incubation; n=3; format: functional, cell-based; conditions: Homo sapiens, HL-60, 96 h; procedure, shortened: as §1

Row | IC50 (HL-60 [1]) | IC50 (HL-60 [2]) | Compound
1 | 89.4 µM | 68.8 µM | C[C@H](c1ccccc1)N(C)C(=O)c1[nH]cnc1C(=O)Nc1ccc(Cl)c(Cl)c1
2 | > 62.5 µM | > 62.5 µM | COC(=O)[C@@H](NC(=O)c1[nH]cnc1C(=O)Nc1ccc(Cl)c(Cl)c1)C(C)C
3 | 11.5 µM | 7.4 µM | O=C(NCc1ccccc1)c1nc[nH]c1C(=O)Nc1ccc(Cl)c(Cl)c1
4 | 4.7 µM | 2.7 µM | C[C@@H](NC(=O)c1[nH]cnc1C(=O)Nc1ccccc1)C(=O)OC(C)(C)C
5 | 7 µM | 2.9 µM | O=C(NCc1ccc(-c2ccccc2)cc1)c1nc[nH]c1C(=O)Nc1ccc(Cl)c(Cl)c1
6 | 33.1 µM | 12.3 µM | O=C(NC1CCCCC1)c1nc[nH]c1C(=O)Nc1ccc(Cl)c(Cl)c1
7 | 4.6 µM | 2.5 µM | C[C@@H](NC(=O)c1[nH]cnc1C(=O)Nc1ccc(Cl)c(Cl)c1)C(=O)OC(C)(C)C
8 | 16.2 µM | 8.8 µM | O=C(Nc1ccc(Cl)c(Cl)c1)c1nc[nH]c1C(=O)NCc1ccc(Cl)cc1
9 | 13.2 µM | 6.8 µM | COC(=O)[C@@H](NC(=O)c1[nH]cnc1C(=O)Nc1ccc(Cl)c(Cl)c1)c1ccccc1
10 | 17.3 µM | 10.8 µM | COC(=O)[C@H](NC(=O)c1[nH]cnc1C(=O)Nc1ccc(Cl)c(Cl)c1)c1ccccc1
11 | 49.8 µM | 25.4 µM | CC(C)(C)OC(=O)CNC(=O)c1[nH]cnc1C(=O)Nc1ccc(Cl)c(Cl)c1
12 | 14.7 µM | 7.2 µM | CC(C)CNC(=O)c1[nH]cnc1C(=O)Nc1ccc(Cl)c(Cl)c1
13 | 6 µM | 3.1 µM | COc1ccc(NC(=O)c2[nH]cnc2C(=O)N[C@H](C)C(=O)OC(C)(C)C)cc1
14 | 17.7 µM | 13.2 µM | O=C(NCCc1ccccc1)c1nc[nH]c1C(=O)Nc1ccc(Cl)c(Cl)c1
15 | 379 µM | 38.9 µM | CCCN(CCC)C(=O)c1[nH]cnc1C(=O)Nc1ccc(Cl)c(Cl)c1
16 | 14.6 µM | 7.8 µM | CCCCCCNC(=O)c1[nH]cnc1C(=O)Nc1ccc(Cl)c(Cl)c1
17 | 6.3 µM | 3.7 µM | CCOC(=O)c1ccc(NC(=O)c2[nH]cnc2C(=O)N[C@H](C)C(=O)OC(C)(C)C)cc1
18 | 8.8 µM | 5.9 µM | C[C@@H](NC(=O)c1[nH]cnc1C(=O)Nc1ccc(Cl)c(Cl)c1)c1ccccc1
19 | 21.4 µM | 15.2 µM | Cc1ccc(CNC(=O)c2[nH]cnc2C(=O)Nc2ccc(Cl)c(Cl)c2)cc1
20 | 6.3 µM | 3.5 µM | Cc1ccc(NC(=O)c2nc[nH]c2C(=O)N[C@H](C)C(=O)OC(C)(C)C)cc1
21 | 24.3 µM | 18.3 µM | COc1ccc(CNC(=O)c2[nH]cnc2C(=O)Nc2ccc(Cl)c(Cl)c2)cc1
22 | 4.9 µM | 2.4 µM | C[C@H](NC(=O)c1[nH]cnc1C(=O)Nc1ccc(Cl)c(Cl)c1)C(=O)OC(C)(C)C
23 | 8.2 µM | 2.9 µM | C[C@@H](NC(=O)c1[nH]cnc1C(=O)Nc1cccc(Cl)c1)C(=O)OC(C)(C)C
24 | > 62.5 µM | > 62.5 µM | COC(=O)[C@@H](C)NC(=O)c1[nH]cnc1C(=O)Nc1ccc(Cl)c(Cl)c1
25 | 8.5 µM | 4.9 µM | COC(=O)[C@H](NC(=O)c1[nH]cnc1C(=O)Nc1ccc(Cl)c(Cl)c1)C(C)C
26 | 75.5 µM | 56 µM | C[C@@H](c1ccccc1)N(C)C(=O)c1[nH]cnc1C(=O)Nc1ccc(Cl)c(Cl)c1
27 | 6.6 µM | 3.3 µM | C[C@@H](NC(=O)c1[nH]cnc1C(=O)Nc1ccc(Cl)cc1)C(=O)OC(C)(C)C
28 | 9.2 µM | 5.9 µM | C[C@H](NC(=O)c1[nH]cnc1C(=O)Nc1ccc(Cl)c(Cl)c1)c1ccccc1
